iPSC survival up: hiPSC single-cell survival enhancement; survival enhancement, % at 20 µM; 360,000 tested, 0.044% active; ATPlite luminescence; 100% = ROCK inhibitor wells, 0% = DMSO; in the data active means survival enhancement above about 18%;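 further: cells exposed to compounds for 16 hours before the ATP read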
APJ ag: activates the human apelin receptor APJ; CHO-K1 APJ PathHunter beta-arrestin, luminescence; 0% DMSO wells, 100% apelin; P35414; activation, % at 20 µM; 330,000 tested, 0.11% active;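 active means activation more than six SD over the plate average, tested at 20 µM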;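 further: 0% = DMSO alone and 100% = apelin-13 at 10 nM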
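Assay system: CHO-K1 cells stably expressing ProLink-tagged human APJ and arrestin–beta-gal acceptor. Compound dosing: 20 µM single point, 1% DMSO. Times: 16-18 h seeding, 90 min dark compound exposure, 60 min detection. Detection: beta-gal luminescence. Evaluation: APJ–arrestin association signal. Controls: negative DMSO alone, positive Apelin-13 at 10 nM.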
DAGLB inh: blocks human DAGLB lipase activity. Q8NCG7. HEK293T DAGLB membrane lysate, EnzChek fluorogenic substrate. inhibition, % at 5.17 µM. 340,000 tested, 0.059% active. AID 504411; in the data active means inhibition above about 34%;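 further: 0% = enzyme with vehicle and 100% = wells lacking enzyme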
APJ antag: antagonists of human APJ apelin receptor | inhibition, % at 20 µM | 330,000 tested, 0.32% active | AID 2521 | CHO-K1 APJ beta-arrestin complementation, luminescence | P35414;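 active means inhibition above about 40% at 20 µM, limit read from the data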;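 further: cells challenged with 10 nM apelin-13 agonist together with compound; plate controls were apelin-13 plus DMSO wells for no effect and DMSO wells lacking apelin-13 for full effect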
CCR6 antagonist: blocks CCL20-driven beta-arrestin recruitment at human CCR6. P51684. CHO-K1 CCR6 PathHunter beta-arrestin, luminescence, CCL20-stimulated. inhibition, % at 20 µM. 340,000 tested, 0.49% active;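 active means compounds whose inhibition of the agonist-driven luminescence signal at 20 µM reaches about 50%, limit read from the data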;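 further: cells stimulated with CCL20 at 14 nM final; plate controls were DMSO with CCL20 for no effect and DMSO without agonist for full effect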
Target sequence (P51684 whole entry, looked up): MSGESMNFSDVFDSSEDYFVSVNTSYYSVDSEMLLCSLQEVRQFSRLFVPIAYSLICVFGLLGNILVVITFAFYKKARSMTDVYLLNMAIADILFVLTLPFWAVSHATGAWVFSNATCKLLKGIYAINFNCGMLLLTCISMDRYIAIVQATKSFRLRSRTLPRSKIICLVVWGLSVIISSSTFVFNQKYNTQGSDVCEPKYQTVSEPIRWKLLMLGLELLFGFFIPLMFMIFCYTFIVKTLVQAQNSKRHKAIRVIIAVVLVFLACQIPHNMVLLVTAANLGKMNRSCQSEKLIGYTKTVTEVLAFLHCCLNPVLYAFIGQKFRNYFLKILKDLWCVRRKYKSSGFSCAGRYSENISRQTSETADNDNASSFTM
CXCR6 block: blocks human CXCR6 beta-arrestin recruitment; CHO-K1 PathHunter CXCR6 beta-arrestin, luminescence; inhibition, % at 20 µM; 360,000 tested, 0.36% active; O00574; in the data active means inhibition above about 34%, passing the limit was not always enough;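 further: antagonist mode with CXCL16 agonist at 10 nM final; 0% = 10 nM CXCL16 with DMSO and 100% = unstimulated wells without agonist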
Target sequence (O00574 whole entry, looked up): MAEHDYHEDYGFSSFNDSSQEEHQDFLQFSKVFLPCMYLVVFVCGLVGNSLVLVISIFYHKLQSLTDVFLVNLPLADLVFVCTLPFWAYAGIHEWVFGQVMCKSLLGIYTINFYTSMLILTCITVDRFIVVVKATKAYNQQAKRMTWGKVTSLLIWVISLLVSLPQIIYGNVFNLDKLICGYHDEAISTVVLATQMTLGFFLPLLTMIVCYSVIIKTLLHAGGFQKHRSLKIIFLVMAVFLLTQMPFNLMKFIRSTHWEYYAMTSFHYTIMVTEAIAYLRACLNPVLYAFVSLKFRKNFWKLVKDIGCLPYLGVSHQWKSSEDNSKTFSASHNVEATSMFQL
* hit, by the source's call; nt = no result given. An excerpt weighted towards active compounds, which were near 0.86% of everything screened.

SMILES | iPSC survival up | APJ ag | DAGLB inh | APJ antag | CCR6 antagonist | CXCR6 block
CCC(/C=C1\Sc2ccc(OC)cc2N1CCO)=C\c1sc2ccc(OC)cc2[n+]1CCO | -1.8 | -1.7 | 11.1 | -33.2 | 67.6* | 8.9
CCOC(=O)C1(CCC(=O)OCc2ccccc2)CCCCC1=O (stereo not drawn) | -4.8 | nt | -6.4 | nt | 2.6 | -3.2
Cc1ccc(NC(=O)Cc2cc(C(=O)O)c3ccccc3n2)c(C)c1 | 3.7 | 5.2 | 4.4 | -24.7 | -18.1 | -15.0
CCCN(C(=O)COc1ccc(C(C)=O)cc1OC)C1CCS(=O)(=O)C1 (stereo not drawn) | 0.9 | -3.7 | 1.0 | -9.5 | 8.7 | 4.0
CCOC(=O)C(C)Sc1ncc(-c2ccccc2)cn1 (stereo not drawn) | -1.2 | 0.2 | -12.0 | -1.7 | 3.0 | 4.9
Cc1ccccc1NC(=S)Nc1cccc2cnccc12 | -0.8 | 16.3* | -1.8 | -42.4 | 10.3 | -8.0
O=C(O)CC1S/C(=N/N=C/c2ccc(-c3ccc(Cl)c([N+](=O)[O-])c3)o2)NC1=O (stereo not drawn) | 0.3 | -4.9 | 6.5 | 10.0 | 58.0* | 15.0
Cc1cccc(-n2ncc3c2CCCC3NC(=O)CCN2Cc3ccccc3C2=O)c1C (stereo not drawn) | 0.0 | -0.2 | 2.2 | 3.4 | 11.6 | 2.3
CC1(C)Cc2c(ccc3ccccc23)/C(=C/C(=O)N2CCCCC2)N1 | -0.1 | -8.8 | -5.5 | 16.2 | 64.3* | 28.0
Nc1nn2c(-c3ccccc3)cc(=O)[nH]c2c1N=Nc1ccc(Br)cc1 | -1.2 | nt | 4.4 | nt | 42.6 | 41.4*
CCN1C(=O)/C(=C2\SC(=S)N(c3c(C)n(C)n(-c4ccccc4)c3=O)C2=O)c2ccccc21 | 1.2 | 6.8 | 0.0 | 19.6 | 36.6 | 27.3
C=CS(=O)(=O)c1c2cc(OC)ccc2nc2ccc(OC)cc12 | -0.8 | nt | -1.4 | nt | 77.8* | 48.3*
C=C1CC(COc2ccc3c(C)c(Cl)c(=O)oc3c2)(c2ccccc2)OC1=O (stereo not drawn) | -5.3 | nt | 8.0 | nt | 40.1 | 37.3*
CCCCN(CC)CCNS(=O)(=O)c1ccc2c(c1)oc(=O)n2C | 0.7 | -4.9 | -0.7 | -7.1 | 9.8 | -6.9
CC1=C(C(=O)N(C(C)C)C(C)C)CC(CC(=O)NCc2cccs2)C(=O)N1CCC1=CCCCC1 (stereo not drawn) | -0.2 | nt | nt | nt | nt | 3.7
CCC(=O)NC(c1ccc(C)cc1)c1cc(Cl)c2cccnc2c1O (stereo not drawn) | -2.6 | -4.2 | 15.4 | 25.8 | 55.8* | 12.0
O=C(C1=C[C@@H](c2ccc(Br)cc2)C[C@@H](OCCCCO)O1)N1CCN(Cc2ccccc2)CC1 | -1.1 | -0.3 | -0.6 | -9.6 | 21.2 | 10.1
CC1=CN2C(=N)/C(=C/c3ccc(Sc4ccc(Cl)cc4)o3)C(=O)N=C2S1 | -0.8 | -2.6 | 2.9 | 20.1 | 52.5* | 19.0
CC(=O)Nc1cccc(-c2ccnc3c2CC(C(=O)NCc2ccc(N4CCN(C)CC4)cc2)O3)c1 (stereo not drawn) | -0.2 | nt | nt | nt | nt | -4.7
CN(C)c1ccc(-c2ccnc3c2CC(C)(C(=O)Nc2ccc(Cl)c(C(F)(F)F)c2)O3)cc1 (stereo not drawn) | 19.7* | nt | nt | nt | nt | -4.2
Cc1ccc(OCCN2CCN(c3nc(NCc4ccco4)c4ccccc4n3)CC2)cc1 | 23.9* | -2.3 | -1.2 | 8.2 | 8.2 | -0.3
Cc1ccc2cccc(OC(=O)c3ccc4c(c3)OCCO4)c2n1 | 2.4 | -4.1 | -1.2 | 26.2 | 52.2* | 35.0
O=C(O)c1cccc(N/N=C(\N=Nc2ccccc2)c2ccccc2)c1 | -0.9 | -13.4 | 20.6 | 37.8 | 45.5 | 28.1
COc1ccc(N2CC(C(=O)Nc3ccc([N+](=O)[O-])cc3Br)CC2=O)cc1 (stereo not drawn) | -0.4 | 1.2 | -2.5 | -29.0 | -3.8 | -2.4
C[C@H](NC(=O)c1ccccc1)C(=O)Nc1nc(-c2ccccn2)cs1 | -0.5 | 0.5 | 1.1 | -4.7 | -5.6 | -1.3
SMILES | iPSC survival up | APJ ag | DAGLB inh | APJ antag | CCR6 antagonist | CXCR6 block
CN1CCN(c2ccc([N+](=O)[O-])c(-n3nc(-c4ccccc4)c4ccccc4c3=O)c2)CC1 | 0.8 | -4.4 | 1.5 | 14.9 | 52.1* | 18.5
CCN(CC)c1ccc(/C=C(\C#N)C(N)=S)cc1 | 0.4 | 1.7 | -13.7 | -33.0 | 51.7* | 35.0
O=C1C=CC(=O)N1Cc1ccccc1 | -3.5 | 1.9 | 4.0 | -28.4 | 106.7* | 89.6*
Cc1ccc(C(=O)OCc2cc(=O)n3ccsc3n2)s1 | 18.5* | -1.1 | -0.6 | 15.8 | -6.8 | 1.0
CCCCC(CC)CN=C(N)NC(N)=NCCCCCCN=C(N)NC(N)=NCC(CC)CCCC (stereo not drawn) | -3.5 | -7.0 | 9.1 | 23.3 | 78.6* | 89.7*
COc1ccc(NC(=O)CSc2ccc3nnc(CCNC(=O)c4ccccc4)n3n2)cc1OC | 0.0 | -1.6 | -1.9 | -6.8 | 11.0 | -2.4
COc1ccc(OC)c(CN2CCN(C(=O)CN3C(=O)NC4(CCCC4)C3=O)CC2)c1 | -0.4 | -5.0 | -0.1 | 11.4 | 7.6 | -0.1
c1cc2c(cc1C1CCCCC1)c1c3n2CCCNC3CCC1 (stereo not drawn) | -5.6 | 0.2 | 1.6 | -3.8 | 70.5* | 3.8
CC1CCCCC1NC(=S)Nc1ccc(SC(F)F)cc1 (stereo not drawn) | -0.1 | 3.0 | -5.9 | -2.0 | 0.8 | -25.4
c1ccc2nc(NN=C3CCCCC3)ccc2c1 | -0.2 | nt | -0.3 | nt | 77.6* | 35.4*
Cc1cc(NC(=O)C(=O)NCCN2CCN(S(C)(=O)=O)CC2)ccc1Br | -2.4 | -2.3 | -1.9 | -4.5 | -13.3 | -6.5
O=C(NCCN1CCOCC1)c1ccc(NS(=O)(=O)c2cccc([N+](=O)[O-])c2)cc1 | 0.0 | -1.0 | -0.1 | -5.5 | 5.0 | -19.2
OCCN1CCN(c2nc(NCc3ccco3)c3ccccc3n2)CC1 | 0.8 | -3.5 | 0.7 | 16.5 | -18.5 | -8.1
COc1ccc(OC)c(NC(=O)NNC(=O)COc2ccc(F)cc2F)c1 | 0.2 | -2.5 | -5.0 | 11.4 | 6.2 | 7.1
COc1ccc(NC(=O)CN2C(=O)/C(=C3\SC(=S)N(CCC(=O)O)C3=O)c3ccccc32)cc1 | -0.5 | 12.0 | -2.8 | -142.2 | 55.2* | 7.6
CCCCCCN1C[C@H](O)[C@@H](n2cc(C3CC3)nn2)C[C@@H]1c1ccc(C)cc1 | -0.8 | nt | -2.5 | nt | nt | -0.9
CCOC(=O)c1c(SCCN2CCCCC2)n(-c2ccccc2)c(=S)n(-c2ccccc2)c1=O | -0.2 | nt | -1.5 | nt | 99.3* | 86.0*
Cc1ccc(C(=O)NCC(=O)OCC(=O)Nc2ccccc2[N+](=O)[O-])cc1 | 1.7 | 1.8 | -3.0 | 12.0 | -9.4 | -10.3
Nc1ccc(C(=O)CC(=O)Nc2ccc(Cl)cc2)cc1 | -0.2 | -3.1 | 3.3 | -25.9 | 8.6 | -2.8
FC(F)(F)c1cc(C(F)(F)F)c2ccc(N/N=C/c3ccccc3)nc2n1 | -1.5 | 0.8 | 0.2 | -12.4 | -6.5 | -4.6
COc1ccc(CC2=CC(=O)c3ccccc3C2=O)cc1 | 0.4 | 5.4 | -3.2 | 19.7 | 37.8 | 40.6*
Cc1ccc(-c2c3c(nc4sc(C(N)=O)c(N)c24)CCC3)cc1 | 0.2 | -6.5 | 0.2 | 8.3 | 3.7 | -0.7

From PubChem
